Measured values as given in ChEMBL document CHEMBL3734738, “A structure-activity relationship of non-peptide macrocyclic histone deacetylase inhibitors and their anti-proliferative and anti-inflammatory activities” (Bioorg Med Chem, 2015).
pIC50: −log10 of the molar value.

Key:
[1] = target: T1, Histone deacetylase 8 (Homo sapiens, UniProt Q9BY41); test: Inhibition of recombinant HDAC8 (unknown origin) expressed in Escherichia coli BL21(DE3) after 60 mins using trichostatin A by label-free mass spectrometry-based SAMDI assay
T1 sequence (Q9BY41 whole entry): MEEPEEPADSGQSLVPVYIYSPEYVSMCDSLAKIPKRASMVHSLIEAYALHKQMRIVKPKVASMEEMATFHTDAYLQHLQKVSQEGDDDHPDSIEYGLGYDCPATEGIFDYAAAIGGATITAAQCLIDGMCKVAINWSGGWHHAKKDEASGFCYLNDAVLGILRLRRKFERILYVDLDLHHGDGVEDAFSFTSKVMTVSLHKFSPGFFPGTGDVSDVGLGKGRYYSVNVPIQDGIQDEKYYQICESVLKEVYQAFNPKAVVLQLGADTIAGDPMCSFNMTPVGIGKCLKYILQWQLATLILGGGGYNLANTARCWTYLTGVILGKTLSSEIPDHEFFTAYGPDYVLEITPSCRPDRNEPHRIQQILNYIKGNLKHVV

[2] = test system: MCF7; test: Cytotoxicity against human MCF7 cells after 72 hrs by MTS assay; type: functional, cell-based; conditions: Homo sapiens, MCF7, 72 h; read-out: IC50
Summary of the method: (§1)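 Cells kept in DMEM with 10% FBS and 1% penicillin-streptomycin, seeded in 96-well plates for 24 h, then exposed to a range of drug concentrations for 72 h at 0.1% DMSO; viability read by MTS assay per manufacturer's protocol.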

[3] = Selectivity ratio of IC50 for African green monkey Vero cells to IC50 for human MCF7 cells; type: ADME, cell-based; conditions: Vero cells and MCF7 cells, read-out: Ratio IC50
Summary of the method: (§2)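 Cell viability (MTS) was measured in A549, MCF-7 and Vero cells kept in DMEM with 10% FBS and 1% penicillin-streptomycin. Cells were plated 24 h before drug, then exposed to a range of concentrations for 72 h, with DMSO held at 0.1%. The ratio divides the Vero IC50 by the IC50 for the tumour line, both from this assay.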

[4] = test system: A549; test: Cytotoxicity against human A549 cells after 72 hrs by MTS assay; type: functional, cell-based; conditions: Homo sapiens, A549, 72 h; read-out: IC50; summary of the method: as §1
[5] = Selectivity ratio of IC50 for African green monkey Vero cells to IC50 for human A549 cells; type: ADME, cell-based; conditions: Vero cells and A549 cells, read-out: Ratio IC50; summary of the method: as §2
[6] = target: Histone deacetylase 1 (Homo sapiens, UniProt Q13547); test: Inhibition of recombinant HDAC1 (unknown origin) expressed in Escherichia coli BL21(DE3) after 60 mins using trichostatin A by label-free mass spectrometry-based SAMDI assay
[7] = test system: Vero; test: Cytotoxicity against African green monkey Vero cells after 72 hrs by MTS assay; type: cell-based; conditions: Chlorocebus sabaeus; summary of the method: as §1
[8] = target: T2, Protein deacetylase HDAC6 (Homo sapiens, UniProt Q9UBN7); test: Inhibition of recombinant HDAC6 (unknown origin) expressed in Escherichia coli BL21(DE3) after 60 mins using trichostatin A by label-free mass spectrometry-based SAMDI assay
T2 sequence (Q9UBN7 whole entry): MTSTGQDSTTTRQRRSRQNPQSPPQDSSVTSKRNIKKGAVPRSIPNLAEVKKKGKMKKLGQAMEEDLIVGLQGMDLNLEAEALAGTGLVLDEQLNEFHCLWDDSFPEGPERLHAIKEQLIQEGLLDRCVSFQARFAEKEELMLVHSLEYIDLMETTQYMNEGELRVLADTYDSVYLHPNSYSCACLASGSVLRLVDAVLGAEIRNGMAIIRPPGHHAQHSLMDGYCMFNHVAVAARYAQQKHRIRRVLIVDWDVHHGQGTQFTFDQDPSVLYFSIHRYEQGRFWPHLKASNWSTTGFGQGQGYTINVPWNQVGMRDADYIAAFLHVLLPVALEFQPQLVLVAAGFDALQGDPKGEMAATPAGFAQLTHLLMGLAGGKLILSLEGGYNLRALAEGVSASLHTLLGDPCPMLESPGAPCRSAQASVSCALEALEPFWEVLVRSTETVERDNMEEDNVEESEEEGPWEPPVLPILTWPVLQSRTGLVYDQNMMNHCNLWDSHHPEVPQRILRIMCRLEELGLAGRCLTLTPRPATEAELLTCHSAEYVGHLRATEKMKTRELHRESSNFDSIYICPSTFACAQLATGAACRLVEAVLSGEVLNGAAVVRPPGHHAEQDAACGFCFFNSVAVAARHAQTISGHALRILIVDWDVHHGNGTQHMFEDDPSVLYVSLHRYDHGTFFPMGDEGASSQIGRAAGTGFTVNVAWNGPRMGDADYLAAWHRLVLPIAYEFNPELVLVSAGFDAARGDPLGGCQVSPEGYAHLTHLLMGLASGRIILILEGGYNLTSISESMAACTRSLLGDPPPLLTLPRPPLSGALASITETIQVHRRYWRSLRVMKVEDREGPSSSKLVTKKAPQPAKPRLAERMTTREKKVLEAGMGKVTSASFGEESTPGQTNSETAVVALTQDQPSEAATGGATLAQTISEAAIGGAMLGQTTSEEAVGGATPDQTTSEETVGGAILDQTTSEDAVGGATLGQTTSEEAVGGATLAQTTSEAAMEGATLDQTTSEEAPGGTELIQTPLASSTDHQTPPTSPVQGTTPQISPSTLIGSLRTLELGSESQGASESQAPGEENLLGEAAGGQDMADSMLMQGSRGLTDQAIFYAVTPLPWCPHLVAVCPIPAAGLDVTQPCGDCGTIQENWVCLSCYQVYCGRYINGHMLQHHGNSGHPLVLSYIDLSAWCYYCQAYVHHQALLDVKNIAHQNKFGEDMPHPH

Chain of Histone deacetylase 1 (Q13547 whole entry): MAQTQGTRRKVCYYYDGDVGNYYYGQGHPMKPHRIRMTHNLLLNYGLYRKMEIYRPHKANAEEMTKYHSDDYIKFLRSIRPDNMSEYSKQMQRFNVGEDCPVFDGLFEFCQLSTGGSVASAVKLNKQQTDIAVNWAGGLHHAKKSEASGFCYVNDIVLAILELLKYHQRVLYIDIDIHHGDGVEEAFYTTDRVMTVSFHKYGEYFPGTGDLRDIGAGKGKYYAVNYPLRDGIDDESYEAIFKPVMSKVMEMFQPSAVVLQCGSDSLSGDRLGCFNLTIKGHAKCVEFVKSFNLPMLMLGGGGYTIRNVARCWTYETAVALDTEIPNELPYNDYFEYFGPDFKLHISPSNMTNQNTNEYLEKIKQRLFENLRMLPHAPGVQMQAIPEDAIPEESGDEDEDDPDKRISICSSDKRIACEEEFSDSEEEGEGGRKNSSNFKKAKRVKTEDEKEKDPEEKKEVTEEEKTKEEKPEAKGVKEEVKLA

CC[C@H]1OC(=O)[C@H](C)C(=O)[C@H](C)[C@@H](O[C@@H]2O[C@H](C)C[C@H](N(C)Cc3cccc(-c4cn(CCCCCCC(=O)NO)nn4)c3)[C@H]2O)[C@@](C)(OC)C[C@@H](C)C2=NCCN3C(=O)O[C@@]1(C)[C@H]3[C@H]2C
pIC50 [1]: 6.51 | pIC50 [2]: 6.07 | selectivity ratio [3]: 23 | pIC50 [4]: 5.13 | selectivity ratio [5]: 2.7 | pIC50 [6]: 7.26 | pIC50 [7]: < 4.70 | pIC50 [8]: 8.42
